Most compounds without a hit are left out; they make up all but 4% or so of the library.
SENP1 inh: inhibitors of human SENP1 SUMO protease catalytic domain | Q9P0U3 | recombinant SENP1 catalytic domain, CyPet-SUMO1-YPet FRET cleavage | inhibition, % at 10 µM | 0.21% of 360,000 active;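 active means inhibition at least 30% at 10 µM, raw YFP signal under a set limit, fluorescence ratio 0.5 to 1.5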
Target sequence (Q9P0U3 419-644 limits assumed): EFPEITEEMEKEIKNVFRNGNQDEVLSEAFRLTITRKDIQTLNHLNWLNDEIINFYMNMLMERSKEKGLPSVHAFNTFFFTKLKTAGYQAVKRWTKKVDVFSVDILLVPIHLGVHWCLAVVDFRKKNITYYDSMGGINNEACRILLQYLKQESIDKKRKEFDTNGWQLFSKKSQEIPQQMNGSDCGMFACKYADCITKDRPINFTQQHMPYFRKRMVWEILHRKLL
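Test system: human SENP1 catalytic domain; medium: Tris pH 8 buffer plus EDTA, NaCl, BME, BSA, NP40, catalase; incubation: 50 min reaction at room temperature; technique: FRET, CFP and YFP emission; controls: no-enzyme low control and enzyme-plus-DMSO high control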
NR3A LBD binder: NR3A (human) ligand-binding domain modulation. NR3A LBD differential scanning fluorimetry, Tm shift; 0% = protein alone, 100% = glycine-bound protein. Tm shift relative to glycine control, % at 25 µM. 2.5% of 340,000 active;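 active means melting temperature shift of at least 10% of the positive control shift, at one fixed dose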
Arrestin-AP2 inh: human beta-arrestin and AP2 interaction inhibition; FITC-arrestin peptide / GST-AP2 beads, flow cytometry; AP2 beta2 appendage carries R879A mutation; inhibition, % at 10 µM; 0.31% of 340,000 active; AID 504490;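 active means inhibition above a set limit, near 3 SD of compounds lacking own fluorescence, cut at about 54% in these data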
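Test system: GST-tagged AP2 beta2-adaptin appendage (R879A) on 4 µm glutathione beads; also added: fluorescein-tagged arrestin peptide at 50 nM final; timing: 12 min plus 1 h, RT; signal: flow cytometry, FL1 (488/535 nm); read-out: percent drop in bead-associated FITC signal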
Cardio protect: myocardial damage modulation in H9c2 cells; H9c2 cardiomyocytes, H2O2 injury protection, ATPLite, 2 h; protection from H2O2 cell death, % at 20 µM; 0.63% of 360,000 active; AID 588492;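 active means compounds giving at least 50% protection of heart cells from peroxide-induced death in the single-dose screen, raw or plate-pattern-corrected value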
hiPSC survival: increases survival of single human iPS cells. hiPSC single-cell survival, ATPlite luminescence; 100% = ROCK inhibitor wells, 0% = DMSO. survival enhancement, % at 20 µM. 0.044% of 360,000 active. AID 602274; in the data active means survival enhancement above about 18%;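 further: cells exposed to compounds for 16 hours before the ATP read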
FAS TE block: inhibitors of human fatty acid synthase thioesterase domain; recombinant FAS-TE, OMFH fluorogenic substrate, fluorescence endpoint; 0.67% of 360,000 active; inhibition, % at 15 µM; P49327;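 active means compounds whose normalised, plate-corrected inhibition of enzyme fluorescence in the single-dose primary screen is 50% or more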
Large screens that a line does not name were inactive.

CCOc1cccc(OCCOCCNC(C)(C)C)c1	NR3A LBD binder 16
CCCc1cc2c(cc1NC(=O)c1ccc(Br)cc1)OCO2	Cardio protect 56.4
N#CC1=C(N)Oc2c(ccc3cccnc23)C1c1ccccc1 (stereo not drawn)	Cardio protect 58
Cc1ccc(C)c(S(=O)(=O)Nc2ccc(O)cc2)c1	none
COc1cccc(CN(C)C(=O)/C=C/c2ccc(S(=O)(=O)N3CCCCCC3)cc2)c1	NR3A LBD binder 24
CC1CCc2sc(NC(=S)NC(=O)c3ccccc3)c(C#N)c2C1 (stereo not drawn)	NR3A LBD binder 22
COc1cccc(C(c2cccc(OC)c2)c2ccccc2C(=O)O)c1	none
Cc1cccc(NC2=Nc3ccccc3N3C2=Nc2c(c(C)nn2-c2ccccc2)C3c2ccc(O)c(O)c2)c1 (stereo not drawn)	NR3A LBD binder 21.8
CCCCc1cc(=O)oc2cc(OCc3cc(OC)c(OC)c(OC)c3)c(Cl)cc12	hiPSC survival 22.6
Cc1ccc2sc(N(CCCN(C)C)C(=O)c3ccc(S(=O)(=O)N4CCc5ccccc5C4)cc3)nc2c1C	NR3A LBD binder 14
CCOc1ccccc1NC(=O)C1CCCN1S(=O)(=O)c1ccc2c(c1)C(C)(C)C(=O)N2C (stereo not drawn)	none (no result: NR3A LBD binder, Arrestin-AP2 inh)
COC(=O)C[C@H]1c2ccc(C(F)(F)F)cc2S(=O)(=O)N1Cc1ccccc1	NR3A LBD binder 13
O=C(Nc1ccccc1)Nc1nc(-c2ccccc2)cs1	NR3A LBD binder 23
Oc1ccc(/C=N/NC(=S)Nc2cccnc2)c(O)c1	NR3A LBD binder 11.8
CC1CCCN(S(=O)(=O)c2ccc(NC(=O)CN3CCCCC3)cc2)C1 (stereo not drawn)	none
CCC(CC)C(=O)Nc1cccc(C(=O)Nc2ccc(S(=O)(=O)Nc3ccc(C)cc3)cc2)c1	NR3A LBD binder 19
COc1cccc(-c2csc(NC(=O)C3CC3)n2)c1	NR3A LBD binder 20
CCc1nc2ccc(C(=O)Nc3cccc(OC)c3)cn2c1N(CC)Cc1cccc(Br)c1	none (no result: NR3A LBD binder, Arrestin-AP2 inh)
Cc1noc(C)c1C(=O)OCC(=O)c1c[nH]c2ccccc12	none
Cc1nnc(NC(=O)c2ccc(F)c(S(=O)(=O)N3CCCCC3)c2)s1	NR3A LBD binder 16
O=C(N/N=C/c1c(O)ccc2ccccc12)c1ccc[n+](CCO)c1	Cardio protect 56.5
Cc1ccc(SCc2c(C(=O)N/N=C/c3ccccc3)nnn2-c2nonc2N)cc1	NR3A LBD binder 33
CCCCCCCCCCCCCCCC[N+](C)(C)CCN(Cc1ccc(OC)cc1)c1ncccn1	NR3A LBD binder 23.5
O=C1N[C@H]2CC=C[C@H]2Nc2ccccc21	Cardio protect 51
O=C(Nc1ccc2oc(-c3ccncc3)nc2c1)c1cccs1	NR3A LBD binder 33
CC1=C(C(=O)N(C)C)CC(CC(=O)NCc2cccc3ccccc23)C(=O)N1Cc1ccc(F)cc1 (stereo not drawn)	none (no result: NR3A LBD binder, Arrestin-AP2 inh)
CO[C@H]1CN(C)C(=O)c2cc(NC(=O)C3CCCC3)ccc2OC[C@@H](C)NC[C@H]1C	none (no result: NR3A LBD binder, Arrestin-AP2 inh, Cardio protect, hiPSC survival, FAS TE block)
COc1cc(C2CC(=O)Nc3cc(C)c(C)cc32)cc(OC)c1OC (stereo not drawn)	none
Cc1cc(Oc2ccc(=O)n(C)n2)nc(SCc2ccccc2)n1	none
NC(=O)c1cccc(Nc2nc(C(N)CCc3ccccc3)cs2)n1 (stereo not drawn)	Cardio protect 77 (no result: NR3A LBD binder, Arrestin-AP2 inh)
O=C(Nc1ccccc1N1CCOCC1)c1ccc([N+](=O)[O-])o1	NR3A LBD binder 19
COC(=O)c1[nH]c2ccccc2c1NC(=O)CCN1CCSCC1	hiPSC survival 26
c1ccc2c(-c3csc(-c4ccncc4)n3)c[nH]c2c1	NR3A LBD binder 27
CCC(C)(C)C(=O)O[C@H]1C[C@@H](C)C=C2C=C[C@H](C)[C@H](CC[C@@H]3C[C@@H](O)CC(=O)O3)[C@H]21	none
Cc1oc(C(C)(C)C)cc1-c1cc(NC(=O)c2ccc([N+](=O)[O-])cc2)n[nH]1	NR3A LBD binder 14.6
NC(=O)c1nsc(C(=O)N(Cc2ccco2)C(C(=O)NCc2ccc(F)cc2)c2ccc(O)cc2)c1N (stereo not drawn)	Cardio protect 53.7
O=C(Nc1ccc(Br)cc1)Nc1ccccc1Cl	NR3A LBD binder 21
COc1ccc(C(=O)OC(C)C(=O)NC(C)CCc2ccccc2)c(OC)c1 (stereo not drawn)	none
COc1ccc2nc(N3C(=O)/C(=C/c4ccc(Cl)cc4)NC3=S)sc2c1	SENP1 inh 33
CC1(C(=O)Nc2ccc3c(c2)OCCO3)CSCC(=O)N1C1CC1 (stereo not drawn)	none (no result: NR3A LBD binder, Arrestin-AP2 inh, Cardio protect, hiPSC survival, FAS TE block)
O=C(N/C(=C\c1ccc(Cl)cc1)C(=O)N1CCOCC1)c1ccc([N+](=O)[O-])cc1	FAS TE block 89.3
O=c1c2c3c(sc2nc2n1CCCS2)CCCC3	none
N=C1C(c2nc3ccccc3[nH]2)=C(O)CN1c1ccc(F)cc1	none
Nc1nonc1-n1nnc(C(=O)N/N=C/c2ccc(OCc3ccc(F)cc3)cc2)c1COc1ccccc1	NR3A LBD binder 26
N#Cc1c(NC(=O)c2nc3ncccn3n2)sc2c1CCCCC2	NR3A LBD binder 18
NC(=Nc1c([N+](=O)[O-])cnc2ccccc12)N1CCOCC1	none (no result: NR3A LBD binder, Arrestin-AP2 inh)
COc1ccc(CCC(=O)N2c3ccccc3N=C(c3ccc4c(c3)OCO4)C2C(=O)NCc2ccccc2)cc1 (stereo not drawn)	none (no result: NR3A LBD binder, Arrestin-AP2 inh, Cardio protect, hiPSC survival, FAS TE block)
CN(C(=O)COC(=O)COc1ccc2c(c1)CCC2)c1c(N)n(Cc2ccccc2)c(=O)[nH]c1=O	NR3A LBD binder 18
O=C(Nc1ccc(S(=O)(=O)N2CCCCC2)cc1)C1CCCN(C(=O)c2ccc(Cl)cc2)C1 (stereo not drawn)	none
COCCCNC(=O)C[C@H]1C[C@H](C(=O)N2CCOCC2)[C@@]2(C)c3[nH]c4cc(CCC(=O)N(C)C)ccc4c3CCN2C1=O	none
COc1ccc(N2CCOCC2)c(NC(=O)c2ccc(Br)o2)c1	NR3A LBD binder 13
CC(OC(=O)c1ccc(=O)n(Cc2ccccc2)n1)C(=O)Nc1cccc(Cl)c1 (stereo not drawn)	none
Cc1oc(C)c2c(=O)ccc3c(c12)OC(N)=C(C#N)C3c1ccccc1 (stereo not drawn)	none
CC(=O)Nc1ccc(S(=O)(=O)N(C)CCOCc2ccccc2)cc1	NR3A LBD binder 16
C(=Cc1c[nH]c2ccccc12)c1nccc2ccccc12	none
